pPAFAH inh = pPAFAH enzyme inhibitors, primary screen, biochemical, fluorescence polarization, human | Platelet-activating factor acetylhydrolase (Homo sapiens), Q13093 | recombinant pPAFAH, FP-rhodamine probe fluorescence polarization | inhibition, % at 3.39 µM | actives 1.5% (n = 330,000);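 active = inhibition above the mean inhibition across the screen plus 3 SD, cut at about 25% in these data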;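 also: inhibitors block binding of the rhodamine activity-based probe so polarization drops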
PAFAH1B3 FP inh = PAFAH1B3 enzyme inhibitors, primary screen, biochemical, fluorescence polarization, human; recombinant PAFAH1B3, FP-rhodamine probe; inhibition, % at 3.39 µM; actives 0.28% (n = 340,000);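 active = inhibition above the screen-wide average of all tested compounds plus 3 SD, cut at about 25% in these data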
PAFAH2 inh = PAFAH2 enzyme inhibitors, primary screen, biochemical, fluorescence polarization, human | Platelet-activating factor acetylhydrolase 2, cytoplasmic (Homo sapiens), Q99487 | recombinant PAFAH2, FP-rhodamine activity probe | inhibition, % at 3.39 µM | actives 0.99% (n = 340,000);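 active = inhibition above the mean over all tested compounds plus 3 SD, cut at about 30% in these data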;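 also: inhibitors block probe labeling of enzyme so polarization drops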
HTRA1 inh = HTRA1 serine protease inhibitors, primary screen, biochemical, fluorescence polarization, HTS | recombinant HTRA1, FP-rhodamine activity-based probe | inhibition, % at 5.96 µM | actives 0.5% (n = 340,000); in the data active = inhibition above about 36%
Target sequence (Q92743 whole entry, looked up): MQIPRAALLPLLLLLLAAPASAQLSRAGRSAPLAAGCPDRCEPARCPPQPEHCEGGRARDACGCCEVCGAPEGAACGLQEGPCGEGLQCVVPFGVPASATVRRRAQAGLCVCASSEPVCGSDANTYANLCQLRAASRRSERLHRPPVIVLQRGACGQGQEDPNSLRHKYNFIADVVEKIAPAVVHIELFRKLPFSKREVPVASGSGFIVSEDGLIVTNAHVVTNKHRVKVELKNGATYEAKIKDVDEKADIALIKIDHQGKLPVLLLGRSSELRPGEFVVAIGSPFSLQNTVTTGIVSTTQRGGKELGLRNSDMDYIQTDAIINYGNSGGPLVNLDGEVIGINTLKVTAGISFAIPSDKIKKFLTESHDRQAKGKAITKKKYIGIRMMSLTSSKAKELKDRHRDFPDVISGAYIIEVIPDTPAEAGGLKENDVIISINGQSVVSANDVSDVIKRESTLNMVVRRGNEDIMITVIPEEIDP
PAFAH1B2 FP inh = PAFAH1B2 enzyme inhibitors, primary screen, biochemical, fluorescence polarization, human. Platelet-activating factor acetylhydrolase IB subunit alpha2 (Homo sapiens), P68402. recombinant PAFAH1B2, FP-rhodamine activity probe. inhibition, % at 3.39 µM. actives 1.2% (n = 340,000). AID 492953, 2010;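 active = inhibition above the mean of all tested compounds plus 3 SD, cut at about 24% in these data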
mABHD4 FP = ABHD4 inhibitors, primary screen, biochemical, fluorescence polarization, mouse | inhibition, % at 8.92 µM | AID 720543, 2013 | actives 0.54% (n = 370,000) | purified mABHD4, FP-Rh probe fluorescence polarization;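 active = inhibition exceeding the mean over every tested compound plus 3 SD, cut at about 30% in these data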
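Doses – 8.92 µM, single dose · Material – wild-type mouse ABHD4 protein · Replication – single well per compound (singlicate) · Measure – percent inhibition of probe binding, normalized to plate controls · Schedule – 45 min compound pre-incubation plus 60 min probe step, 25 °C · Detection – fluorescence polarization with parallel and perpendicular emission, 525/598 nm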
A number is an active result; - = inactive; . = no result shown. Hits are enriched below; roughly 2.8% of the tested compounds scored in any of these assays.

SMILES | pPAFAH inh | PAFAH1B3 FP inh | PAFAH2 inh | HTRA1 inh | PAFAH1B2 FP inh | mABHD4 FP
Cc1ccccc1NC(=O)NCCc1ccc(Cl)cc1 | - | - | - | - | 29 | -
O=S(=O)(O)c1cc(OS(=O)(=O)c2ccccc2)cc2ccccc12 | - | - | - | - | 30 | -
O=C(C1CC(=O)N(c2ccc(F)cc2)C1)N1CCCCC1 (stereo not drawn) | - | - | - | - | - | -
COP(=O)(CC(=O)C(Cc1ccccc1)NC(=O)OC(C)(C)C)OC (stereo not drawn) | . | . | . | . | . | -
O=C1N(Cc2ccccc2)c2ccccc2C12CCCc1oc(CCc3ccccc3)nc12 (stereo not drawn) | . | . | . | . | . | -
O=C(OCCOc1ccc(Br)cc1)c1ccc(Cl)nc1 | - | - | - | - | 26 | -
CC(C)(C)NC(=S)N/N=C/c1cc(Br)c(O)c(Br)c1 | 34 | - | - | - | - | -
CCN(CC)S(=O)(=O)c1cccc(NC(=O)COC(=O)c2cncc(Br)c2)c1 | - | - | - | - | - | -
c1ccc(-c2ccc3c(n2)CCCN3Cc2ccccn2)cc1 | . | . | . | . | . | -
COc1ccc(NS(=O)(=O)c2ccc(C(=O)NCC3(N4CCOCC4)CCCCC3)cc2)cc1 | 31 | - | - | - | - | -
O=C(COC(=O)C1(c2ccc(F)cc2)CCCC1)N1CCN(C(=O)c2ccco2)CC1 | - | - | - | - | 33 | -
CC(C)(C)OC(=O)NCCCC1=CC2=CC(=O)C(C)(O)C(=O)C2=CO1 (stereo not drawn) | 32 | . | . | . | . | .
CN(Cc1ccccc1)Cc1c(O)ccc2ccccc12 | - | - | - | - | - | -
O=C(N[C@@H]1CCCc2c1cnn2-c1ccc(F)cc1F)c1ccccn1 | . | . | . | . | . | -
CCc1cc(=O)oc2cc(C)cc(OCC(=O)NC(Cc3ccc(Cl)cc3)C(=O)O)c12 (stereo not drawn) | - | - | - | - | 25 | -
O=C(CSc1nnc(-c2cccs2)o1)c1ccc2c(c1)OCO2 | . | . | . | . | . | -
CCOC(=O)N1CCc2c(sc(NC(=O)c3ccc(Cl)s3)c2C(N)=O)C1 | 25 | . | . | . | . | .
C[C@H]1COC(=O)[C@@H](Cc2ccc(F)cc2)CC/C=C/C[C@@H](CC(=O)N(CCO)Cc2ccccc2)C(=O)N1 | - | - | - | - | 26 | -
O=C1C(Cl)=C(NCCN2CCCCC2)C(=O)c2ccccc21 | - | 29 | - | - | - | .
O=C(O)c1cccc(-c2nnn(Cc3ccccc3)n2)c1 | - | - | - | - | - | -
NC(=O)c1ccc(N=C2C(=O)Nc3ccc([N+](=O)[O-])cc32)cc1 | - | 56 | - | - | - | -
COC1=C(c2ccccc2)C(=O)c2ccccc2C1=O | - | - | - | - | - | -
O[C@H](COc1cccc(Br)c1)CN1CCC(C(O)(c2ccccc2)c2ccccc2)CC1 | . | . | . | . | . | -
Cc1cc(F)ccc1NC(=O)c1ccc(NS(=O)(=O)c2cc(C(C)(C)C)ccc2C)cc1 | 25 | - | - | - | - | -
O=C(NCCCN1CCCC1=O)c1ccc(OCc2ccccc2)cc1 | - | - | - | - | - | -
SMILES | pPAFAH inh | PAFAH1B3 FP inh | PAFAH2 inh | HTRA1 inh | PAFAH1B2 FP inh | mABHD4 FP
Cc1c(C(=O)OCCOc2ccc(Br)cc2)sc(=S)n1C | - | - | - | - | 28 | -
COc1ccc(S(=O)(=O)Nc2cc(Sc3ncn[nH]3)c(O)c3ccccc23)cc1 | . | . | . | . | . | -
Clc1ccc(N2CCN(/N=C/c3cccnc3)CC2)cc1 | - | - | - | - | 28 | -
Cc1ccc(-c2nnc(SCC(=O)NNC(=S)Nc3ccccc3)n2C2CCCCC2)cc1 | . | . | . | . | . | -
CC1(C)CC2CC(C)(CN2C(=O)COC(=O)c2ccc(O)cc2O)C1 (stereo not drawn) | - | - | - | - | 25 | -
O=C(NC(n1ccc(=O)[nH]c1=O)C(Cl)(Cl)Cl)C12CC3CC(CC(C3)C1)C2 (stereo not drawn) | - | - | - | - | 27 | -
Cc1ccccc1N1CCN(C(=O)CCn2nnc3ccccc32)CC1 | . | . | . | . | . | -
COc1ccc(CCn2c(-c3ccc(C(C)(C)C)cc3)n[nH]c2=S)cc1OC | - | - | - | - | 25 | -
COc1cc(/C=N\NC(=O)c2ccc(Cn3cc(Br)c([N+](=O)[O-])n3)o2)cc(OC)c1O | 27 | - | - | - | - | -
O=c1ccc2ccccc2c2ccccc12 | . | . | . | . | . | -
c1ccc(OCc2nn3c(Cn4cnc5ccccc54)nnc3s2)cc1 | - | - | - | - | 27 | -
Cc1ccc(SCC(=O)O/N=C(\N)c2cccnc2)cc1 | - | - | - | - | 75 | .
c1ccc2c(c1)[nH]c1ccccc12 | - | - | - | - | 25 | -
CCc1ccc(CCNC(=O)OCCCN2CCC3(CCC(c4ccccc4)CC3)C2=O)cc1 (stereo not drawn) | . | . | . | . | . | -
Cc1c(O)ccc(/C(Cc2ccc3ccccc3n2)=N\O)c1O | - | 53 | - | - | 29 | -
O=C(Nc1cccc(-c2nc3ccccc3c(=O)o2)c1)c1ccccc1 | - | - | - | - | - | -
CCn1c2ccccc2c2cc(NC(=O)COC(=O)c3ccc(O)cc3)ccc21 | 33 | - | - | - | - | -
O=C(O)c1cccc(N/N=C/c2ccc(OC(F)(F)F)cc2)c1 | - | - | - | - | - | -
COCCCn1cc(CN2CC=CS2(=O)=O)nn1 | . | . | . | . | . | -
CC(=O)c1ccc([C@H](O)[C@@H](C(=O)N(C)c2ccccc2)C2CC2)cc1 | . | . | . | . | . | -
Cc1ccccc1NS(=O)(=O)c1ccc(NC(=O)c2ccco2)cc1 | 29 | - | - | - | - | -
Cc1cccc(CNC(=O)NC2CCCCN(Cc3cccc(Cl)c3)C2=O)c1 (stereo not drawn) | . | . | . | . | . | -
Cc1occc1-c1nnc(SCC(=O)N[C@@H]2CCc3ccccc32)n1-c1ccccc1 | . | . | . | . | . | -
CCc1ccccc1NC(=O)[C@@H]1CCCN1S(=O)(=O)c1cccc2cccnc12 | . | . | . | . | . | -
COc1cc2[nH]c(=O)n(CCCCCC(=O)N3CCN(c4ccccc4)CC3)c(=O)c2cc1OC | 27 | - | - | - | - | -

Screening data deposited in PubChem BioAssay by The Scripps Research Institute Molecular Screening Center.
